Assay results as given in ChEMBL document CHEMBL3414458, “Discovery of novel 2,5-dioxoimidazolidine-based P2X(7) receptor antagonists as constrained analogues of KN62” (J Med Chem, 2015).
Calls of active or inactive are those of the source. No cut-off for these calls is given here.

Key:
[1] = molecular target: T1, P2X purinoceptor 7 (Rattus norvegicus) (UniProt Q64663); test: Antagonist activity at P2X7 receptor in neuropathic rat dorsal horn assessed as inhibition of long term potentiation-induced neropathic pain at 20 uM relative to control; settings: Dorsal horn of spinal cord
T1 sequence (whole entry): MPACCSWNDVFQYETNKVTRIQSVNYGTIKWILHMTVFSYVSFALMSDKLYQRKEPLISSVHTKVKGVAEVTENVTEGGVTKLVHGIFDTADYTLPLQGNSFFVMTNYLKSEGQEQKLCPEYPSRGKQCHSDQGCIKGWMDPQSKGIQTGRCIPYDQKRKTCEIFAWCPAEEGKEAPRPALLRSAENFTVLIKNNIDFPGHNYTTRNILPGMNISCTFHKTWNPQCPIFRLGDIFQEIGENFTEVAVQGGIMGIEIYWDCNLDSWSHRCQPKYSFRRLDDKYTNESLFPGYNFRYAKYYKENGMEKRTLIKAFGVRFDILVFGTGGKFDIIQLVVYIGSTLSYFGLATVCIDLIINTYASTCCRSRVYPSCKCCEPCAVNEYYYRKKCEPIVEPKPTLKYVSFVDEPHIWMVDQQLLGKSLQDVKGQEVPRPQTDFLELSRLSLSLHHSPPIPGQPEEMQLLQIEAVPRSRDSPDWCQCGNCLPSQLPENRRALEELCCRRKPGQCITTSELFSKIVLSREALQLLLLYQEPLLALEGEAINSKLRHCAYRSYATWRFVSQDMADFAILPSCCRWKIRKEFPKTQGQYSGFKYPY
In short: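 Ex vivo spinal cord preparation: LTP-induced pain signalling recorded in the dorsal horn of neuropathic rats. Pregabalin served as the positive control.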

Rattus norvegicus = test: Antiinflammatory activity in Sprague-Dawley rat assessed as decrease in carrageenan-induced paw edema at 10 mg/kg, ip preincubated for 1 hr followed by carrageenan challenge measured after 3 to 6 hrs by plethysmometer relative to control
Mus musculus [2] = test: Antiarthritic activity in CII-induced DBA/1J mouse arthritic model assessed as decrease in chronic inflammation at 50 mg/kg, ip measured 10 days post second CII booster by Hematoxylin and eosin staining relative to CII-treated control; format: functional, organism-based; design: dose 50 mg/kg
In short: (§1)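 Mouse type II collagen-induced arthritis; 50 mg/kg dosed by injection. Ankle histology was scored as cumulative arthritis injury scores against the vehicle-treated CII group.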

Mus musculus [3] = test: Antiarthritic activity in CII-induced DBA/1J mouse arthritic model assessed as decrease in fibrosis at 50 mg/kg, ip measured 10 days post second CII booster by Hematoxylin and eosin staining relative to CII-treated control; format: functional, organism-based; design: dose 50 mg/kg; in short: as §1
[4] = molecular target: T2, P2X purinoceptor 7 (Mus musculus) (UniProt Q9Z1M0); test: Antagonist activity at P2X7 receptor in LPS-primed mouse J774.A1 cells assessed as inhibition of ATP-induced IL-1beta release after 30 mins by ELISA; format: cell-based
T2 sequence (whole entry): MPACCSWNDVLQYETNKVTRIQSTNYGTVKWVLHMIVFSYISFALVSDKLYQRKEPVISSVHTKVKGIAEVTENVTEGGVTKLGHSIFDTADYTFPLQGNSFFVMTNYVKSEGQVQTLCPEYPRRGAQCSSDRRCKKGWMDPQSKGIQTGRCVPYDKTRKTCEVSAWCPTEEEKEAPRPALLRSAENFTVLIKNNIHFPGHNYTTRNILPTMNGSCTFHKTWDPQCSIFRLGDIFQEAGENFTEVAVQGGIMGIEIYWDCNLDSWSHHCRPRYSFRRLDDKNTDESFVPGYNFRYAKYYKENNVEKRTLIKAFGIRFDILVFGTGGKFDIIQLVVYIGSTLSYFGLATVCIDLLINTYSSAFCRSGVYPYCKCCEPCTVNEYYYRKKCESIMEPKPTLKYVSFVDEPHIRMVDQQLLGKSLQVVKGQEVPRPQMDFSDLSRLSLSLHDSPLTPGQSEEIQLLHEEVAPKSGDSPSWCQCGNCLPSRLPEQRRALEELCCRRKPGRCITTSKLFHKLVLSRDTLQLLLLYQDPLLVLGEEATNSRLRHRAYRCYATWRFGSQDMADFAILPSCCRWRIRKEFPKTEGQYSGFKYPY
In short: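 J774.A1 mouse cells stimulated with 5 mM ATP; IL-1β release measured, with IC50 taken from concentration-response data.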

[5] = molecular target: T3, P2X purinoceptor 7 (Homo sapiens) (UniProt Q99572); test: Antagonist activity at P2X7 receptor in LPS/IFN-gamma-differentiated human THP1 cells assessed as inhibition of BzATP-induced IL-1beta release at 1 uM preincubated for 30 mins followed by BzATP induction measured after 30 mins by ELISA relative to control; format: cell-based; settings: THP-1
T3 sequence (whole entry): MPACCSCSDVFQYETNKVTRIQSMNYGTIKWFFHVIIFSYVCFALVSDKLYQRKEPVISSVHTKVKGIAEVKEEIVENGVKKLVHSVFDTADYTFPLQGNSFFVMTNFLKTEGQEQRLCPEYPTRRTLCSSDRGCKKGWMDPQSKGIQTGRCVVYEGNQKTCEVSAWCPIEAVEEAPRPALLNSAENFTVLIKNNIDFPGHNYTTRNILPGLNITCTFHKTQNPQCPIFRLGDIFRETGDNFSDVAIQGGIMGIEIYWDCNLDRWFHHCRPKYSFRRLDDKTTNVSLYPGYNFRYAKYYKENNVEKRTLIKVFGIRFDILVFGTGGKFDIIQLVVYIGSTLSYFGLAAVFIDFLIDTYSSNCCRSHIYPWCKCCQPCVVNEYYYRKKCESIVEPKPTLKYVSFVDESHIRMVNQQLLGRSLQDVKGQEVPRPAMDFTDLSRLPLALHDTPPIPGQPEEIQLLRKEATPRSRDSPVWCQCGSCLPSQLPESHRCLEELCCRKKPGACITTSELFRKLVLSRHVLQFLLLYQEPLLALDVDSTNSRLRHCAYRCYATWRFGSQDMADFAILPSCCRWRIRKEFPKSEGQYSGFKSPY
In short: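 LPS-primed THP-1 human monocytes were stimulated with BzATP, and IL-1β release was measured by ELISA. Test compound was given at a single concentration of 1 µM, and results are expressed as percent inhibition of BzATP-induced IL-1β release.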

SMILES: O=C1NC(=O)N(C2CCN(C(=O)c3ccc(Cl)c(C(F)(F)F)c3)CC2)C1Cc1ccc(OS(=O)(=O)c2cccc3cnccc23)cc1 (racemic)
- inhibition [1]: 76%
- Activity (Rattus norvegicus): Active
- Activity (Mus musculus [2]): Active
- Activity (Mus musculus [3]): Active
- inhibition [4]: Dose-dependent effect
- inhibition [5]: > 95%
